Only some compounds are listed: those with a hit (about 1.5% of all), similar ones and a draw of the others.
S100A4 MyoIIA: inhibitors of S100A4-myosin IIA peptide binding, primary screen, biochemical, fluorescence polarization, TAMRA-MyoIIA peptide. Protein S100-A4 (Homo sapiens), P26447. inhibition, % at 10.7 µM. hit rate 0.14% among 360,000;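 active = mean inhibition of at least 70% across replicates, with every replicate also reaching that level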
Target sequence (P26447 whole entry, looked up): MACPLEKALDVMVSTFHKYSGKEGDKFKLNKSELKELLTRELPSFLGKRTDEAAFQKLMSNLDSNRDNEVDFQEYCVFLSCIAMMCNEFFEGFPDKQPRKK
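incubation = readout 5 min after mixing, signal stable up to 60 min | system = S100A4 monomer protein | buffer or medium = HEPES pH 7.2 with CaCl2, KCl, NaCl, DTT, Triton | benchmarks = neutral control DMSO, positive control TFP | also added = fluorescent myosin IIA peptide, 5 nM | compound dosing = one concentration per compound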
CRFBP-R2 block: antagonists of CRF-BP/CRF-R2 complex, primary screen, cell-based, HEK293, calcium dye fluorescence, uHTS; CRF-induced calcium fluorescence; inhibition, % at 11.8 µM; hit rate 0.59% among 350,000; AID 588475, 2011;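 active = inhibition of the ligand-induced calcium signal above about 50% at the single tested concentration, limit read from the data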
SIRT5 inh: SIRT5 desuccinylase inhibitors, primary screen, biochemical, fluorescence imaging, single point, set 5; NAD-dependent protein deacylase sirtuin-5, mitochondrial (Homo sapiens), Q9NXA8; Purified SirT5, succinyl-peptide AMC, trypsin-coupled fluorescence; inhibition, % at 15 µM; hit rate 1.1% among 330,000; AID 652115, 2013; in the data active = inhibition above about 15%
PKA-R1A act: activators of PKA-R1A holoenzyme, primary screen, biochemical, fluorescence polarization, Cy5-IP20, bovine R1A, mouse PKAc; cAMP-dependent protein kinase type I-alpha regulatory subunit (Bos taurus) + …; PKA-R1A dissociation; scaled: DMSO 0%, 113 µM cGMP 100%; activation, % at 11.4 µM; hit rate 0.083% among 340,000; AID 504707, 2011;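 active = percent activation above the mean of all tested compounds plus 3 SD, cut at about 19% in these data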;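 note: higher means more PKAc released from R1A so a rise in polarization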
PKA-R2B activ: activators of PKA-R2B holoenzyme, primary screen, biochemical, fluorescence polarization, Cy5-IP20, human. hit rate 0.079% among 340,000. activation, % at 11.4 µM. PKA-R2B holoenzyme dissociation; R2B truncated from residue 108, S112A mutant; 0% DMSO only, 100% 113 µM cGMP. AID 504700, 2011. cAMP-dependent protein kinase catalytic subunit beta (Homo sapiens) + cAMP-dependent …;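 active = activation above a cutoff set at the mean over all compounds plus 3 SD, cut at about 18% in these data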;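 note: higher means more holoenzyme dissociation and a rise in polarization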
Target sequence (P31323 whole entry, looked up, other chains not shown, the tested form may be a part): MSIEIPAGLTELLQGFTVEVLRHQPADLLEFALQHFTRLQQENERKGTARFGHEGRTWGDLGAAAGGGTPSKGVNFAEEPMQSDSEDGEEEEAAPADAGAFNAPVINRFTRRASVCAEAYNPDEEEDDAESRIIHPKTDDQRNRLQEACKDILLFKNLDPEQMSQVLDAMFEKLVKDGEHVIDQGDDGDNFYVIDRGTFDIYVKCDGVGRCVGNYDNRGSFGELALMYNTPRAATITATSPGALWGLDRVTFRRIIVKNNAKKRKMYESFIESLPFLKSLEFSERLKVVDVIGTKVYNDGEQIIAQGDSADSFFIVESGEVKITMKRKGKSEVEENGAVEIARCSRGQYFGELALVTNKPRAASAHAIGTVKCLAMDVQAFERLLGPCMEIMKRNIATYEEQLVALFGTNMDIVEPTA
* marks the source's active call; other numbers are inactive results; . = not tested or not shown; + = active, no number.

SMILES	S100A4 MyoIIA	CRFBP-R2 block	SIRT5 inh	PKA-R1A act	PKA-R2B activ
Cc1ccc(N(C(=O)Cn2nnc(-c3ccccc3F)n2)C(C(=O)NC2CCCC2)c2ccncc2)cc1 (stereo not drawn)	0.2	50.7*	-2.9	3.7	3.2
CC(=O)c1ccc(NC(=O)C(C)OC(=O)c2ccc(Br)o2)cc1 (stereo not drawn)	-1.4	53.9*	-1.2	-12.3	-0.7
Cc1ccn2c(NC3CCCCC3)c(-c3cccc(-c4cccc(Cl)c4)c3)nc2c1	-23.0	-6.0	16.5*	-10.6	1.2
CCNC(=O)[C@H]1[C@H](CO)[C@H]2Cn3c(cccc3=O)[C@H]2N1Cc1cccc(F)c1	5.5	.	-1.9	.	.
COc1cccc(NC(=O)c2ccccc2)c1	-1.0	12.2	32.3*	1.2	-16.2
COc1ccc(-c2ccc3c(c2)[C@@H]2[C@@H](CCN2S(=O)(=O)c2ccc(OC)cc2)[C@H](CO)N3C)cc1	-2.5	.	13.3	.	.
CCOC(=O)c1cc(-c2ccccc2)sc1NC(=O)c1ccc(OC)cc1	.	-21.3	.	.	.
C[C@@H]1CN([C@H](C)CO)C(=O)c2cccc(NC(=O)c3cnccn3)c2O[C@H]1CN(C)S(C)(=O)=O	-3.5	.	3.6	.	.
COc1ccc(CNC(=O)CN2CCN(S(=O)(=O)c3cc(Br)ccc3Br)CC2)cc1OC	-9.0	59.9*	-4.8	-3.1	-6.8
CCCCNc1c([N+](=O)[O-])ncn1C	4.5	7.6	1.5	.	.
COc1ccc(S(=O)(=O)Nc2ccc3c(c2)C(=O)N([C@H](C)CO)C[C@H](C)[C@H](CN(C)Cc2ccc4c(c2)OCO4)O3)cc1	51.6	.	16.3*	.	.
C[C@@H]1CN([C@H](C)CO)C(=O)Cc2cc(NC(=O)Cc3ccccc3)ccc2O[C@@H]1CN(C)Cc1ccc(C(F)(F)F)cc1	-1.1	.	16.2*	.	.
CC(NCC(=O)Nc1ccccc1C(=O)NC1CC1)c1cccc(Cl)c1 (stereo not drawn)	-0.4	66.2*	-3.7	1.6	-1.9
C[C@H]1CN([C@@H](C)CO)C(=O)c2cccc(NC(=O)Nc3cccc4ccccc34)c2O[C@H]1CN(C)C(=O)Nc1ccc(C(F)(F)F)cc1	7.1	.	11.1	.	.
COc1ccc(CN(C)C[C@H]2OCCCC[C@@H](C)Oc3ccc(NC(=O)Nc4ccc5c(c4)OCO5)cc3C(=O)N([C@H](C)CO)C[C@H]2C)cc1	120.1*	.	5.3	.	.
COc1ccc(Oc2ccc(C(F)(F)F)cc2NC(=O)c2ccc(OC)cc2)cc1	-6.4	52.1*	-0.9	-3.3	-1.5
Cc1sc2nc(CN(Cc3cccs3)C(=O)NC3CCCCC3)[nH]c(=O)c2c1C	.	52.2*	.	-4.1	-4.2
CCOC(=O)c1sc(=NC(=O)c2ccc(Cl)s2)n(C)c1C	-6.4	114.2*	-2.4	-9.9	0.7
CC(C)Cc1ccc(CN2CC[C@@H](NS(=O)(=O)c3ccccc3)C2)cc1	-0.3	.	-2.2*	.	.
Cc1noc(C)c1S(=O)(=O)Nc1ccc2c(c1)CC(=O)N([C@@H](C)CO)C[C@@H](C)[C@H](CN(C)C(=O)Nc1ccccc1)O2	13.9	.	8.7	.	.
O=C(C[C@@H]1C[C@@H]2c3cc(NC(=O)C4CCC4)ccc3O[C@@H]2[C@H](CO)O1)NCc1ccc(-c2ccccc2)cc1	-2.1	.	3.1	.	.
COc1ccc2c(c1)c(CC(=O)Nc1cccc(S(N)(=O)=O)c1)c(C)n2C(=O)c1ccc(Cl)cc1	-16.3	1.9	16.9*	-13.1	-0.2
O=C(N[C@@H]1CC[C@H](CCNC(=O)C2CCCCC2)O[C@H]1CO)c1ccncc1	-6.3	.	1.5	.	.
COc1ccc(N(CC(=O)NCCSc2ccccn2)S(=O)(=O)c2ccc(C)cc2)cc1OC	-11.9	55.2*	0.4	14.7	4.3
CCOc1ccc(Cc2c(C)[nH]c3ccc(C(=O)O)cc3c2=S)cc1	-0.2	-2.3	28.8*	2.5	4.1
SMILES	S100A4 MyoIIA	CRFBP-R2 block	SIRT5 inh	PKA-R1A act	PKA-R2B activ
Cc1ccc(CS(=O)(=O)c2ncc(Cl)c(C(=O)Nc3ccc(OC(F)F)cc3)n2)cc1	-2.7	54.4*	-4.5	0.2	-9.6
C[C@H](CO)N1C[C@H](C)[C@@H](CN(C)Cc2ccc3c(c2)OCO3)Oc2ccc(NC(=O)Nc3ccccc3)cc2CC1=O	-13.4	.	5.3	.	.
Cc1noc(C)c1NC(=O)Nc1ccc2c(c1)C(=O)N([C@@H](C)CO)C[C@@H](C)[C@@H](CN(C)S(=O)(=O)c1cn(C)cn1)OCCCC[C@@H](C)O2	-4.7	.	17.4*	.	.
Cc1ccc(S(=O)(=O)N2C[C@H]3[C@H]4C(=O)N(c5ccccc5)C(=O)[C@H]4C[C@H](OC(=O)NCc4ccccc4)[C@@]3(O)C2)cc1	-1.9	3.7	21.6*	1.0	-5.1
C[C@H](CO)N1C[C@H](C)[C@H](CN(C)Cc2cccnc2)Oc2ncc(/C=C/c3ccccc3)cc2C1=O	4.8	.	-7.7	.	.
Cc1cccc(-c2ccc([C@H]3[C@@H](CO)N4C(=O)CN(S(=O)(=O)c5cccc(F)c5)C[C@@H]34)cc2)c1	2.8	.	17.1*	.	.
Cc1ccc(S(=O)(=O)N(C)C[C@@H]2Oc3cc(C#Cc4ccncc4)ccc3S(=O)(=O)N([C@H](C)CO)C[C@H]2C)cc1	-88.8	.	16.1*	.	.
COc1ccccc1NS(=O)(=O)c1ccc(N/N=C/c2c(C)nn(-c3ccccc3)c2N2CCCC2)c([N+](=O)[O-])c1	.	55.7*	.	2.6	0.3
COc1ccccc1NC(=O)N1CC(=O)N2[C@H](C1)[C@@H](c1ccc(C#Cc3ccccc3)cc1)[C@@H]2CO	-2.3	.	8.0	.	.
O=C(C[C@@H]1CC[C@H]2[C@@H](COC[C@@H](O)CN2C(=O)Nc2ccc(Cl)c(Cl)c2)O1)NCc1ccc(Cl)c(Cl)c1	2.2	.	15.5*	.	.
COc1ccc(NC(=O)Nc2cccc3c2O[C@@H](CN(C)C(=O)Nc2ccccc2)[C@H](C)CN([C@@H](C)CO)C3=O)cc1	-1.5	.	-2.5	.	.
CC1C=NC(S(=O)(=O)N2CC[C@@H]3[C@@H](CO)N(C)c4ccc(-c5cccc(F)c5)cc4[C@@H]32)=N1 (stereo partly drawn)	9.8	.	-1.8	.	.
CCOC(=O)C(NC(=O)c1cccnc1)(Nc1cccc(C)n1)C(F)(F)F (stereo not drawn)	.	11.7	.	-5.9	0.4

Screens as filed in PubChem BioAssay.
